{"source": "ChEMBL document CHEMBL2010771", "about": "“Studies toward novel peptidomimetic inhibitors of thioredoxin-thioredoxin reductase system” (J Med Chem, 2012)", "key": {"[1]": {"assay": "Inhibition of human recombinant Trx1/TrxR assessed as reduction in number of free thiols from reduced insulin after 30 mins by insulin reduction assay", "summary_of_the_method": "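At least seven compound concentrations. Incubated 30 min at 37 °C, stopped with 8 mM DTNB in 8 M guanidine HCl, A412. IC50 from four-parameter logistic fit. Triplicates, mean ± SD, n ≥ 3.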"}, "[2]": {"tested_on": "EMT6", "assay": "Cytotoxicity against mouse EMT6 cells after 72 hrs by crystal violet staining", "type": "functional", "conditions": "EMT6, 72 h, read-out: LD50 (the source's name)"}, "[3]": {"assay": "Chemical stability of the compound", "type": "physicochemical"}, "[4]": {"assay": "Cytotoxicity against mouse PancO2 cells after 72 hrs by crystal violet staining", "type": "functional", "conditions": "read-out: LD50 (the source's name)"}, "[5]": {"tested_on": "K562", "assay": "Cytotoxicity against human K562 cells after 72 hrs by MTT assay", "type": "functional", "conditions": "K562, 72 h, read-out: LD50 (the source's name)", "summary_of_the_method": "(§1)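 Suspension cells were grown in RPMI-1640 with 10% heat-inactivated FBS and exposed to compound for 72 h with DMSO ≤1%. MTT (5 mg/mL solution) was added for 4 h, then plates were centrifuged, cells lysed in DMSO and read at A570. Viability is % of solvent controls, background-corrected; n ≥ 3.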"}, "[6]": {"tested_on": "CT26", "assay": "Cytotoxicity against wild type mouse CT26 cells after 72 hrs by crystal violet staining", "type": "functional", "conditions": "CT26, 72 h, read-out: LD50 (the source's name)"}, "[7]": {"tested_on": "Mus musculus", "assay": "Toxicity in mouse EMT6 cells allografted BALB/c mouse assessed as change in body weight at 14 mg/kg, ip qd for 7 days measured on day 5", "type": "organism-based", "parameters": "dose 14 mg/kg, route intraperitoneal", "conditions": "in vivo, 168 h", "summary_of_the_method": "(§2)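 BALB/c mice, 8−12 weeks old, inoculated sc with 3.5 × 10^5 EMT6 cells into the depilated right thigh. Intraperitoneal dosing in DMSO began on day 7, when tumors reached a longer diameter of 5−7 mm, and was given daily. Controls received ip DMSO. Tumor volume was followed by calipers as longer × shorter²/2. Survival and body weight were monitored.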"}, "[8]": {"tested_on": "Raji", "assay": "Induction of Trx mRNA expression in human Raji cells at 5 to 10 uM after 4 to 24 hrs by RT-PCR analysis", "type": "functional, cell-based"}, "[9]": {"tested_on": "Mus musculus", "assay": "Toxicity in mouse EMT6 cells allografted BALB/c mouse assessed as mortality at 14 mg/kg, ip qd for 7 days measured on day 5", "type": "organism-based", "parameters": "dose 14 mg/kg, route intraperitoneal", "conditions": "in vivo, 168 h", "summary_of_the_method": "as §2"}, "[10]": {"tested_on": "Raji", "assay": "Cytotoxicity against human Raji cells after 72 hrs by MTT assay", "type": "functional", "conditions": "read-out: LD50 (the source's name)", "summary_of_the_method": "as §1"}, "[11]": {"tested_on": "Ramos", "assay": "Cytotoxicity against human Ramos cells after 72 hrs by MTT assay", "type": "functional", "conditions": "read-out: LD50 (the source's name)", "summary_of_the_method": "as §1"}, "[12]": {"tested_on": "T-24", "assay": "Cytotoxicity against human T24 cells after 72 hrs by crystal violet staining", "type": "functional", "conditions": "T-24, 72 h, read-out: LD50 (the source's name)"}, "[13]": {"assay": "Cytotoxicity against mouse MEF cells", "type": "cell-based", "conditions": "read-out: LD50 (the source's name)", "summary_of_the_method": "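Fibroblasts came from BALB/c embryos at E13.5 by 0.2% trypsin digestion at 37 °C for 10 min and were cultured in DMEM. Viability is % of solvent controls with DMSO ≤1%; n ≥ 3.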"}, "[14]": {"assay": "Cytotoxicity against mouse B78 cells after 72 hrs by crystal violet staining", "type": "functional", "conditions": "B78, 72 h, read-out: LD50 (the source's name)"}, "[15]": {"assay": "Cytotoxicity against mouse bone marrow cells after 72 hrs by XTT assay", "type": "cell-based, Bone marrow cell", "conditions": "read-out: LD50", "summary_of_the_method": "(§3)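 hPBMC were isolated from healthy donors on Histopaque 1077 and kept in RPMI. Bone marrow came from female BALB/c mice and was cultured in Iscove's medium with 10% FBS and 100 U IL-3. After compound exposure, cells got XTT at 0.3 mg/mL for 4 h, read at A490 against 690 nm. Viability is % of DMSO controls; n ≥ 3.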"}, "[16]": {"assay": "Cytotoxicity against human PBMC cells after 72 hrs by XTT assay", "type": "cell-based", "conditions": "read-out: LD50", "summary_of_the_method": "as §3"}, "[17]": {"tested_on": "Raji", "assay": "Induction of Trx protein expression in human Raji cells at 10 to 20 uM after 4 to 8 hrs by Western blot analysis", "type": "functional, cell-based", "summary_of_the_method": "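Raji cells exposed to compound for 4 and 8 h, washed and lysed in 0.1% NP40 with protease inhibitors. Equal protein (BCA) run on 15% SDS-PAGE and blotted to nitrocellulose, blocked in TBST with 5% BSA. Probed overnight with rabbit anti-thioredoxin and mouse anti-tubulin, then HRP secondaries for 45 min. ECL luminol/coumaric acid detection.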"}}, "note": "Active and inactive are the calls of the source. No cut-off for these calls is given here."}
{"smiles": "CC(C)C[C@@H](C(=O)NCC(=O)OCc1ccccc1)N(Cc1ccccc1)C(=O)C(CI)CI", "values": [{"measurement": "IC50", "setting": "[1]", "value": "> 50", "unit": "µM"}]}
{"smiles": "Cc1ccc(S(=O)(=O)OCC(COS(=O)(=O)c2ccc(C)cc2)C(=O)N(Cc2ccccc2)[C@@H](CC(C)C)C(=O)NCC(=O)OCc2ccccc2)cc1", "values": [{"measurement": "IC50", "setting": "[1]", "value": "> 50", "unit": "µM"}]}
{"smiles": "C=C(COC(=O)c1c(C(F)(F)F)cccc1C(F)(F)F)C(=O)OC", "values": [{"measurement": "CC50", "setting": "[2]", "value": "> 25", "unit": "µM"}, {"measurement": "Stability", "setting": "[3]", "value": "Unstable"}, {"measurement": "IC50", "setting": "[1]", "value": 0.4, "unit": "µM"}, {"measurement": "CC50", "setting": "[4]", "value": "> 25", "unit": "µM"}]}
{"smiles": "CCC(C)SSc1ncc[nH]1", "note": "(configuration not stated) [PX-12]", "values": [{"measurement": "CC50", "setting": "[5]", "value": 5.5, "unit": "µM"}, {"measurement": "CC50", "setting": "[6]", "value": 5.2, "unit": "µM"}, {"measurement": "Activity", "setting": "[7]", "value": "Toxic"}, {"measurement": "Activity", "setting": "[8]", "value": "Active"}, {"measurement": "Activity", "setting": "[9]", "value": "Toxic"}, {"measurement": "CC50", "setting": "[10]", "value": 8.8, "unit": "µM"}, {"measurement": "CC50", "setting": "[11]", "value": 3.4, "unit": "µM"}, {"measurement": "CC50", "setting": "[12]", "value": 4.6, "unit": "µM"}, {"measurement": "CC50", "setting": "[2]", "value": 11.6, "unit": "µM"}, {"measurement": "CC50", "setting": "[13]", "value": 2.7, "unit": "µM"}, {"measurement": "CC50", "setting": "[14]", "value": 5, "unit": "µM"}, {"measurement": "IC50", "setting": "[1]", "value": 12.3, "unit": "µM"}, {"measurement": "CC50", "setting": "[4]", "value": 3.9, "unit": "µM"}, {"measurement": "CC50 at 72 h", "setting": "[15]", "value": "> 12.5", "unit": "µM"}, {"measurement": "CC50 at 72 h", "setting": "[16]", "value": "> 25", "unit": "µM"}, {"measurement": "Activity", "setting": "[17]", "value": "Active"}]}
